Data from ChEMBL document CHEMBL4014355 (J Med Chem, 2017).
The source made the active and inactive calls. The rule behind the calls is not given here. Bridge positions count the residues as written; N and C are the ends. Square brackets hold non-standard residues; d marks the D form. Peptide text beside a SMILES is read from it. * marks the point of attachment. Arg(Me2s) = CN=C(NC)NCCC[C@H](N)C(=O)O; Arg(Me) = CNC(=N)NCCC[C@H](N)C(=O)O; d(αMeK) = C[C@@](N)(CCCCN)C(=O)O; dPhg = N[C@@H](C(=O)O)c1ccccc1; dOrn = NCCC[C@@H](N)C(=O)O; dDab = NCC[C@@H](N)C(=O)O; Isobutyryl = CC(C)C(=O)*; dDap = NC[C@@H](N)C(=O)O; Abu = CC[C@H](N)C(=O)O

Legend:
[1] = Half life in mouse microsomes; assay type: ADME, Microsome
[2] = Half life in human microsomes; assay type: ADME, Microsome
[3] = Half life in rat microsomes; assay type: ADME, Microsome
[4] = Inhibition of 5-FAM tracer binding to WDR5 delta23 mutant (24 to 334 residues) (unknown origin) expressed in Escherichia coli Rosetta 2 (DE3) cells after 3 hrs by fluorescence polarization assay; design: species or system Homo sapiens
MV4-11 [5] = assay: Cytotoxicity against human MV4-11 cells harboring MLL-AF4 fusion protein assessed as cell growth inhibition after 4 days by WST8 assay; assay type: functional, cell-based; settings: MV4-11, 96 h
In short: (§1)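 Cells (MOLM-13 with MLL-AF9, MV4-11 with MLL-AF4, HL-60 with no MLL fusion) seeded at 1 × 10^4 cells/well and exposed to a range of inhibitor concentrations for 4 days, with 0.2% DMSO final in the medium. Viability was read by WST-8 kit. Three independent experiments, each in triplicate.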

[6] = target: MLL1-ASH2L/RbBP5/WDR5/DPY30 (Homo sapiens, UniProt P61964); assay: Inhibition of human N-terminal GST-tagged MLL1 (3735 to 3973 residues) interaction with human full length N-terminal 6xHis-tagged ASH2L/N-terminal 6xHis-tagged human full length RbBP5/human N-terminal 6xHis-tagged WDR5/human full length N-terminal 6xHis-tagged DPY30 assessed as decrease in H3K4me1-2 methylation preincubated for 30 mins followed by SAM/nucleosome mixture addition measured after 120 mins in absence of light by AlphaLISA assay; assay type: protein assay
HL-60 = assay: Cytotoxicity against human HL60 cells lacking MLL translocation assessed as cell growth inhibition after 4 days by WST8 assay; assay type: cell-based; settings: HL-60, 96 h; in short: as §1
MOLM-13 [7] = assay: Cytotoxicity against human MOLM13 cells harboring MLL-AF9 fusion protein assessed as cell growth inhibition after 4 days by WST8 assay; assay type: functional, cell-based; settings: MOLM-13, 96 h; in short: as §1
[8] = Selectivity ratio of IC50 for human HL60 cells lacking MLL translocation to IC50 for human MV4-11 cells harboring MLL-AF4 fusion protein
[9] = Selectivity ratio of IC50 for human HL60 cells lacking MLL translocation to IC50 for human MOLM13 cells harboring MLL-AF9 fusion protein
[10] = target: Histone-lysine N-methyltransferase 2C (Homo sapiens) (UniProt Q8NEZ4); assay: Inhibition of MLL3 (unknown origin) H3K4 methyltransferase activity using biotinyl-H3 peptide (1 to 21 residues) and using [3H]-S adenosylmethionine as methyl donor up to 100 uM after 1 hr by scintillation counting
[11] = Stability of compound in cell culture media at 0.5 mM after 7 days by Waters ACQUITY UPLC analysis
[12] = target: Histone-lysine N-methyltransferase SETD1B (Homo sapiens) (UniProt Q9UPS6); assay: Inhibition of […] (unknown origin) H3K4 methyltransferase activity using biotinyl-H3 peptide (1 to 21 residues) and using [3H]-S adenosylmethionine as methyl donor up to 100 uM after 1 hr by scintillation counting
Sequence of Histone-lysine N-methyltransferase SETD1B (Homo sapiens) (Q9UPS6 whole entry, the tested form may be a part): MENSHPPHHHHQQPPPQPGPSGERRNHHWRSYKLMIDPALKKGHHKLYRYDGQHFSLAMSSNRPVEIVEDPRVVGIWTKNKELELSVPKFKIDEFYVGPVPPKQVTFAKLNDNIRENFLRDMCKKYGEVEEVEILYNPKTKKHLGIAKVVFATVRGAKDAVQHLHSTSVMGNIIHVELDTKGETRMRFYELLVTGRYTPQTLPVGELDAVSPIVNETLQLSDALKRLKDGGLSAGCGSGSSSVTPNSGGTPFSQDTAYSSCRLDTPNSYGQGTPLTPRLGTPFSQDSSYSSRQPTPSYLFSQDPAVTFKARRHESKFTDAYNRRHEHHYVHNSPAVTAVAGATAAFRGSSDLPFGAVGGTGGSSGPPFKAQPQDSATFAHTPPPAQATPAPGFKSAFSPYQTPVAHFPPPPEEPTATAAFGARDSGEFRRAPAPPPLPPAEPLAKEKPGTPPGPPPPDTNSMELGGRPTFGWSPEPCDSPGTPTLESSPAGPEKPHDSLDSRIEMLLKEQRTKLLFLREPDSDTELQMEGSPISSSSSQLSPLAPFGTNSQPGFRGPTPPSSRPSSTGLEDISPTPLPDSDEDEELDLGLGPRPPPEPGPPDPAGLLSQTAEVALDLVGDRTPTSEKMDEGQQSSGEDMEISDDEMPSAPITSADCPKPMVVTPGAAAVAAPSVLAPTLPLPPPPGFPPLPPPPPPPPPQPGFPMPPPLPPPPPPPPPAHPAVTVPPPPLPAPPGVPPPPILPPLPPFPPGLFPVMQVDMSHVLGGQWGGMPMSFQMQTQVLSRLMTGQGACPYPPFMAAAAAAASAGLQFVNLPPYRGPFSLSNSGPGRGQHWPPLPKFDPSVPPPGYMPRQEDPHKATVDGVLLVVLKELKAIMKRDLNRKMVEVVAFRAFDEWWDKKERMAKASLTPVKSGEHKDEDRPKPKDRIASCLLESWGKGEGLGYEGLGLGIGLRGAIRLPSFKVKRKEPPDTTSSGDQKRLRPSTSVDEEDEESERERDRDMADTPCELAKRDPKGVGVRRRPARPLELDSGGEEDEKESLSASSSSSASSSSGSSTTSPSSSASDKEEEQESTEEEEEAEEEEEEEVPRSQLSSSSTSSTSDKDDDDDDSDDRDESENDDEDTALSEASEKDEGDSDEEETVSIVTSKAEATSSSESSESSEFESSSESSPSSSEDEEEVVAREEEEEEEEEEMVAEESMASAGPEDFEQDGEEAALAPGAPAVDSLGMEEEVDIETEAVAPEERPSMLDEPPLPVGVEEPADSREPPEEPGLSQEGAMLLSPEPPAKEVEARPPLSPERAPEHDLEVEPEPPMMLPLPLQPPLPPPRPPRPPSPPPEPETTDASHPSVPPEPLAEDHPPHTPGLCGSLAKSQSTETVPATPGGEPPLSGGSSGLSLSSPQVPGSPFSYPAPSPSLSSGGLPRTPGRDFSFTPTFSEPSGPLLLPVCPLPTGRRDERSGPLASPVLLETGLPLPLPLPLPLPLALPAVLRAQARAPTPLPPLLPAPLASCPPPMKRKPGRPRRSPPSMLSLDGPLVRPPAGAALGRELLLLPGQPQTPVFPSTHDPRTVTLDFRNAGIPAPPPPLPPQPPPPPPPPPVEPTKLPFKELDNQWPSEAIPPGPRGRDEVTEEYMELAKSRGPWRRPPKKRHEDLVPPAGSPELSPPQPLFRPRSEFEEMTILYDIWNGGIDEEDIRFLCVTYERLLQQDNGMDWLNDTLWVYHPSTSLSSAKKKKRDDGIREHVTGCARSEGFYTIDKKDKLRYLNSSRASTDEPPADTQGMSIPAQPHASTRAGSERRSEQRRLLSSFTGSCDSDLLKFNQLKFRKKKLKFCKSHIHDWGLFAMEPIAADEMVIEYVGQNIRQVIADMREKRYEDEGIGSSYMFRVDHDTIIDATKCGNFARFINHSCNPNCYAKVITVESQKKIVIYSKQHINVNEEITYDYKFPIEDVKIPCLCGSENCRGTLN

MOLM-13 [13] = assay: Cytotoxicity against human MOLM13 cells harboring MLL-AF9 fusion protein assessed as cell growth inhibition after 7 days by WST8 assay; assay type: functional, cell-based; settings: MOLM-13, 168 h
In short: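 Long-term treatment of MOLM-13 plated at 5 × 10^4 cells/mL. Viability measured by WST-8 on day 4. Then 10% of viable cells were moved to fresh medium at the same compound concentration and cultured 3 more days, with viability read again on day 7.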

[14] = target: Histone-lysine N-methyltransferase 2B (Homo sapiens) (UniProt Q9UMN6); assay: Inhibition of MLL2 (unknown origin) H3K4 methyltransferase activity using biotinyl-H3 peptide (1 to 21 residues) and using [3H]-S adenosylmethionine as methyl donor up to 100 uM after 1 hr by scintillation counting
Sequence of Histone-lysine N-methyltransferase 2B (Homo sapiens) (Q9UMN6 whole entry, the tested form may be a part): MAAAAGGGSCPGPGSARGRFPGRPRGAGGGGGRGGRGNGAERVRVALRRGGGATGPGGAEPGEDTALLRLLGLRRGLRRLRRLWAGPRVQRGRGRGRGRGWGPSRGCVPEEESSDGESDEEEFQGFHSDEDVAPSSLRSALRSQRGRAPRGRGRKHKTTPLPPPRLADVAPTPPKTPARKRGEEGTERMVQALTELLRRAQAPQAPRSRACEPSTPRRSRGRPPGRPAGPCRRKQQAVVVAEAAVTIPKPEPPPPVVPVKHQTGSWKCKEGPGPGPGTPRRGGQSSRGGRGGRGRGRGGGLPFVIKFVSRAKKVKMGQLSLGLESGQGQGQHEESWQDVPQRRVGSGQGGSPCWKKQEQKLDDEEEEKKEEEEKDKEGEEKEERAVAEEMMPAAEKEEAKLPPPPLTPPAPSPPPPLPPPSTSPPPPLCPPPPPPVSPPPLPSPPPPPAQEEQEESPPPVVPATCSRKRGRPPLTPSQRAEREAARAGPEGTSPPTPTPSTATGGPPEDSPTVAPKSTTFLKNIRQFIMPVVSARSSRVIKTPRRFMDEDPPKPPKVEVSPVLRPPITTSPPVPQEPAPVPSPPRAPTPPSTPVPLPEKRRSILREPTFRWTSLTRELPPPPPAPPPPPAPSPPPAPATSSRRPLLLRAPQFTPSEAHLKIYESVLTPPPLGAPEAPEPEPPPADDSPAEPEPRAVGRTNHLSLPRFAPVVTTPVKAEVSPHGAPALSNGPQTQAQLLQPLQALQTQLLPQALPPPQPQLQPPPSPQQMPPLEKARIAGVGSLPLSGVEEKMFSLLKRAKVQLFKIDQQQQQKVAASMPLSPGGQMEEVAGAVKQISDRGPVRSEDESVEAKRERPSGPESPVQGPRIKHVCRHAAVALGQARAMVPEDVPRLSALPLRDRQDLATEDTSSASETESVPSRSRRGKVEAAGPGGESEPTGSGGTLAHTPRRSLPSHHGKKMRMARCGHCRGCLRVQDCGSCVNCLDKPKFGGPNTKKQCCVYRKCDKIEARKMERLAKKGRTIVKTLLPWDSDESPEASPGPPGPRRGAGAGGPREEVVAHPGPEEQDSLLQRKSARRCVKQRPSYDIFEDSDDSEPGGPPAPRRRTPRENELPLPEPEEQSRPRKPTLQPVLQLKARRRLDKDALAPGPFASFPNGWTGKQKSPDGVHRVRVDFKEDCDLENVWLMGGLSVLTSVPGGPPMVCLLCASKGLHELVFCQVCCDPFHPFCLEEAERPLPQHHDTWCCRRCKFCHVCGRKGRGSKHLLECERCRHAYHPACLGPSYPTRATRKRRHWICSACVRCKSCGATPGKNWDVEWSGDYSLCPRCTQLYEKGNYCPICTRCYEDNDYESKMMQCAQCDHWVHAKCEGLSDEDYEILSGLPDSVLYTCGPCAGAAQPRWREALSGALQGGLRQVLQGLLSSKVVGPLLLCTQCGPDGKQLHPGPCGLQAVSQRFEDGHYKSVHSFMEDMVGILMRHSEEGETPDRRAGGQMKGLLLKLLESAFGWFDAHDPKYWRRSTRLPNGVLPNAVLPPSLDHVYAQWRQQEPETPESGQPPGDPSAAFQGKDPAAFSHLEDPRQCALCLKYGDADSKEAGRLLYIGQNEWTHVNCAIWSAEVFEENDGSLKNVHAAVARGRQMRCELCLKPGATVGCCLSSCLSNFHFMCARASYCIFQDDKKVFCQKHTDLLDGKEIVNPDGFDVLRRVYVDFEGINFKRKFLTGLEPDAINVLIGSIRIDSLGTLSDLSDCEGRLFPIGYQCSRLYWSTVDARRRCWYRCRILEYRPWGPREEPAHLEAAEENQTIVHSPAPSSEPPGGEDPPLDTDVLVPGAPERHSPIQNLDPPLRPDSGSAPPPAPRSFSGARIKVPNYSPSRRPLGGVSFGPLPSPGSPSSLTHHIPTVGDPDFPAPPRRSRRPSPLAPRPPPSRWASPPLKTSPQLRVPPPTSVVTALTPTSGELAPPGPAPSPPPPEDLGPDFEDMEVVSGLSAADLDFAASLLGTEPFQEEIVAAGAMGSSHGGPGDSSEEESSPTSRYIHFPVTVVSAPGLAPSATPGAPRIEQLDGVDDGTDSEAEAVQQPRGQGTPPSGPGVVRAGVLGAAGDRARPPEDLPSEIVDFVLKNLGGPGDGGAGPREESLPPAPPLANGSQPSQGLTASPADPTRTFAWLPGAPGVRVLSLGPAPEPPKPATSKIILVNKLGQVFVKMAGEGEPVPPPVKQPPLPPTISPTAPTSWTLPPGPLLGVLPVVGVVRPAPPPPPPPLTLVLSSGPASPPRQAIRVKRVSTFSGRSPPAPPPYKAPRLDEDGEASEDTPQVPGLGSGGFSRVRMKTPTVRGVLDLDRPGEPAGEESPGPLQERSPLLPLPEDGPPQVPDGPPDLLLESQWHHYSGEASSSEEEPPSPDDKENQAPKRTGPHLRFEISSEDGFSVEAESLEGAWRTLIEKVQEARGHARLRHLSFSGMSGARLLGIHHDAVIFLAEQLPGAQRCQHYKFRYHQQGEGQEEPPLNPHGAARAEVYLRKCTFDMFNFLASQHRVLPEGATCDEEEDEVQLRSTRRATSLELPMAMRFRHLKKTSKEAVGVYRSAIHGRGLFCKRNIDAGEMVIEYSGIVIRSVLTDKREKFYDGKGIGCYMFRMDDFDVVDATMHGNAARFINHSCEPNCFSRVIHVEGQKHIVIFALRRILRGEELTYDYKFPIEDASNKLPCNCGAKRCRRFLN

[15] = target: Histone-lysine N-methyltransferase SETD1A (Homo sapiens) (UniProt O15047); assay: Inhibition of SET1a (unknown origin) H3K4 methyltransferase activity using biotinyl-H3 peptide (1 to 21 residues) and using [3H]-S adenosylmethionine as methyl donor up to 100 uM after 1 hr by scintillation counting
MV4-11 [16] = assay: Cytotoxicity against human MV4-11 cells harboring MLL-AF4 fusion protein assessed as cell growth inhibition at […] after 7 days by WST8 assay; assay type: functional; settings: MV4-11, 168 h, read-out: GI
MOLM-13 [17] = assay: Cytotoxicity against human MOLM13 cells harboring MLL-AF9 fusion protein assessed as cell growth inhibition at 0.38 uM after 4 days by WST8 assay; assay type: functional; settings: MOLM-13, 96 h, read-out: GI
MV4-11 [18] = assay: Cytotoxicity against human MV4-11 cells harboring MLL-AF4 fusion protein assessed as cell growth inhibition after 7 days by WST8 assay; assay type: functional, cell-based; settings: MV4-11, 168 h
In short: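 MV4-11 cells (MLL-AF4) plated at 5 × 10^4 cells/mL and treated with the compound. WST-8 viability was read on day 4. Then 10% of viable cells were moved to fresh medium with the same compound concentrations and cultured 3 more days. The day-7 read was also by WST-8.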

MV4-11 [19] = assay: Cytotoxicity against human MV4-11 cells harboring MLL-AF4 fusion protein assessed as cell growth inhibition at 0.69 uM after 4 days by WST8 assay; assay type: functional; settings: MV4-11, 96 h, read-out: GI
[20] = target: Histone-lysine N-methyltransferase 2D (Homo sapiens) (UniProt O14686); assay: Inhibition of MLL4 (unknown origin) H3K4 methyltransferase activity using biotinyl-H3 peptide (1 to 21 residues) and using [3H]-S adenosylmethionine as methyl donor up to 100 uM after 1 hr by scintillation counting
MOLM-13 [21] = assay: Cytotoxicity against human MOLM13 cells harboring MLL-AF9 fusion protein assessed as cell growth inhibition at 0.10 uM after 7 days by WST8 assay; assay type: functional; settings: MOLM-13, 168 h, read-out: GI

SMILES | half-life [1] [h] | half-life [2] [h] | half-life [3] [h] | IC50 [4] [nM] | Ki [4] [nM] | IC50 (MV4-11 [5]) [nM] | IC50 [6] [nM] | IC50 (HL-60) [nM] | IC50 (MOLM-13 [7]) [nM] | also measured
CCC(CC)(NC(=O)C(C)C)C(=O)N[C@@H](CCCNC(=N)N)C(=O)NC1(C(=O)NC(c2ccccc2)c2ccccc2)CCCC1 | 0.733 | 0.0667 | 0.567 |  |  |  |  |  |  | 
CC[C@@H]1NC(=O)[C@H](CCCNC(=N)N)NC(=O)[C@H](NC(=O)C(C)C)CCCNC(=O)[C@@H](c2ccccc2)NC1=O (Isobutyryl-[dOrn]R[Abu][dPhg]; lactam 1-C) |  |  |  | 164 | 32.9 | > 100000 | > 10000 | > 100000 | > 100000 | 
CC[C@@H]1NC(=O)[C@H](CCCNC(=N)N)NC(=O)[C@](C)(NC(=O)C(C)C)CCCNC(=O)[C@@H](c2ccccc2)NC1=O.O=C(O)C(F)(F)F | > 1 | > 1 | > 1 | 0.97 | < 1 | 1290 | 84.8 | 46800 | 1280 | Ratio IC50 [8]: >30; Ratio IC50 [9]: >30
CC[C@H]1NC(=O)[C@@H](CCCNC(=N)N)NC(=O)[C@@](C)(NC(=O)C(C)C)CCCCNC(=O)[C@H](c2ccccc2)NC1=O |  |  |  |  |  | > 100000 |  | > 100000 | > 100000 | 
CC[C@@H]1NC(=O)[C@H](CCCNC(=N)NC)NC(=O)[C@](C)(NC(=O)C(C)C)CCNC(=O)[C@@H](c2ccccc2)NC1=O.O=C(O)C(F)(F)F | > 1 | > 1 | > 1 | 0.9 | < 1 | 250 | 12.7 | 8560 | 210 | inhibition [10]: inactive; Stability [11]: Stable; inhibition [12]: inactive; IC50 (MOLM-13 [13]): 100 nM; inhibition [14]: inactive; Ratio IC50 [8]: >30; Ratio IC50 [9]: >30; inhibition [15]: inactive; inhibition of growth at […] (MV4-11 [16]): > 95%; inhibition of growth at 0.38 µM (MOLM-13 [17]): 75%; IC50 (MV4-11 [18]): 290 nM; inhibition of growth at 0.69 µM (MV4-11 [19]): 75%; inhibition [20]: inactive; inhibition of growth at 0.1 µM (MOLM-13 [21]): > 95%
CC[C@@H]1NC(=O)[C@H](CCCNC(=N)N)NC(=O)[C@](C)(NC(=O)C(C)C)CCCCNC(=O)[C@@H](c2ccccc2)NC1=O.O=C(O)C(F)(F)F | > 1 | > 1 | > 1 |  |  |  |  | > 100000 |  | 
CC[C@@H]1NC(=O)[C@H](CCCNC(=N)N)NC(=O)[C@](C)(NC(=O)C(C)C)CCCCN(C)C(=O)[C@@H](c2ccc(Cl)cc2)NC1=O.O=C(O)C(F)(F)F | > 1 | > 1 | > 1 | 1.5 | < 1 |  | 124 |  |  | 
CC[C@@H]1NC(=O)[C@H](CCCNC(=N)N)NC(=O)[C@](C)(NC(=O)C(C)C)CCNC(=O)[C@@H](c2ccccc2)NC1=O.O=C(O)C(F)(F)F | > 1 | > 1 | > 1 | 1.08 | < 1 | 460 | 12.6 | 17400 | 280 | Ratio IC50 [8]: >30; Ratio IC50 [9]: >30
CC[C@@H]1NC(=O)[C@H](CCCNC(=N)N)NC(=O)[C@H](NC(=O)C(C)C)CNC(=O)[C@@H](c2ccccc2)NC1=O (Isobutyryl-[dDap]R[Abu][dPhg]; lactam 1-C) |  |  |  | 1190 | 242 |  | > 10000 |  |  | 
CC[C@@H]1NC(=O)[C@H](CCCN/C(=N/C)NC)NC(=O)[C@](C)(NC(=O)C(C)C)CCCCNC(=O)[C@@H](c2ccccc2)NC1=O (Isobutyryl-[d(αMeK)][Arg(Me2s)][Abu][dPhg]; lactam 1-C) |  |  |  | 2.4 | < 1 | 15200 | 1260 | 84800 | 31500 | 
CC[C@@H]1NC(=O)[C@H](CCCNC(=N)NC)NC(=O)[C@](C)(NC(=O)C(C)C)CCCCNC(=O)[C@@H](c2ccccc2)NC1=O (Isobutyryl-[d(αMeK)][Arg(Me)][Abu][dPhg]; lactam 1-C) |  |  |  | 1.1 | < 1 | 4300 | 452 | > 100000 | 3600 | 
CC[C@@H]1NC(=O)[C@H](CCCNC(=N)NC)NC(=O)[C@](C)(NC(=O)C(C)C)CCNC(=O)[C@H](c2ccccc2)NC1=O |  |  |  | 2 | < 1 | 35000 | 477 |  | 14300 | 
CC[C@@H]1NC(=O)[C@H](CCCNC(=N)N)NC(=O)[C@](C)(NC(=O)C(C)C)CCCCCNC(=O)[C@@H](c2ccccc2)NC1=O |  |  |  | 2.6 | < 1 | 15100 | 1530 | > 100000 | 37600 | 
CC[C@@H]1NC(=O)[C@H](CCCNC(=N)N)NC(=O)[C@H](NC(=O)C(C)C)CCNC(=O)[C@@H](c2ccccc2)NC1=O (Isobutyryl-[dDab]R[Abu][dPhg]; lactam 1-C) |  |  |  | 6.2 | 0.8 | 43400 | 1800 | > 100000 | 42800 | 
CC[C@@H]1NC(=O)[C@H](CCCNC(=N)N)NC(=O)[C@](C)(NC(=O)C(C)C)CCCCN(C)C(=O)[C@@H](c2ccc(F)cc2)NC1=O.O=C(O)C(F)(F)F | > 1 | > 1 | > 1 | 1.6 | < 1 | 5200 | 138 | 60000 | 16200 | 
CC[C@@H]1NC(=O)[C@H](CCCNC(=N)N)NC(=O)[C@](C)(NC(=O)C(C)C)CCCCN(C)C(=O)[C@@H](c2ccccc2)NC1=O.O=C(O)C(F)(F)F | > 1 | > 1 | > 1 | 1.6 | < 1 |  | 190 |  |  | 
CC[C@@H]1NC(=O)[C@H](CCCNC(=N)N)NC(=O)[C@H](NC(=O)C(C)C)CCCCNC(=O)[C@@H](c2ccccc2)NC1=O (Isobutyryl-[dK]R[Abu][dPhg]; lactam 1-C) |  |  |  | 298 | 60.3 | > 100000 | > 10000 | > 100000 | > 100000 | 
